According to ChEMBL document CHEMBL1156302, “Discovery of a synthetic dual inhibitor of HIV and HCV infection based on a tetrabutoxy-calix[4]arene scaffold” (Bioorg Med Chem Lett, 2010):
Activity calls are given as the source filed them. The calls are words filed in the database; no cut-off is given here.

Experiments:
[1] = tested on: Human immunodeficiency virus 1; assay: Antiviral activity against HIV1 infected in human MT2 cells; format: functional, organism-based; conditions: Human immunodeficiency virus 1, MT2
[2] = tested on: MT2; assay: Cytotoxicity against human MT2 cells; format: cell-based
Procedure, shortened: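 Cell toxicity was measured in MT-2 human T cells bearing HTLV-1 and expressed as ID50.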

[3] = tested on: Hepatitis C virus; assay: Antiviral activity against HCV infected in human CEM cells assessed as inhibition of viral replication; format: functional, organism-based, Hepacivirus hominis; conditions: CCRF-CEM
[4] = tested on: CCRF-CEM; assay: Cytotoxicity against HCV infected human CEM cells; format: cell-based
[5] = Inhibition of PDGF binding to PDGFR
[6] = Inhibition of VEGF binding to VEGFR
[7] = tested on: Human immunodeficiency virus 1; assay: Antiviral activity against HIV1 infected in human CEMx174 cells; format: functional, organism-based
[8] = tested on: Human alphaherpesvirus 1; assay: Antiviral activity against HSV1 assessed as inhibition of viral replication; format: functional, organism-based
[9] = tested on: Hepatitis B virus; assay: Antiviral activity against HBV assessed as inhibition of viral replication; format: functional, organism-based
[10] = tested on: Human immunodeficiency virus 1; assay: Antiviral activity against HIV1 infected in human TZM-bl cells; format: functional, organism-based
Procedure, shortened: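 Host cells were TZM-bl, a HeLa line carrying firefly luciferase driven by an HIV promoter.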

[11] = tested on: Human alphaherpesvirus 2; assay: Antiviral activity against HSV2 assessed as inhibition of viral replication; format: functional, organism-based

| Structure (SMILES) | IC50 [1] | IC50 [2] | IC50 [3] | IC50 [4] | IC50 [5] | IC50 [6] | Activity [7] | Activity [8] | Activity [9] | Activity [10] | Activity [11] |
| --- | --- | --- | --- | --- | --- | --- | --- | --- | --- | --- | --- |
| CCCCOc1c2cc(C(=O)O)cc1Cc1cc(C(=O)O)cc(c1OCCCC)Cc1cc(C(=O)O)cc(c1OCCCC)Cc1cc(C(=O)O)cc(c1OCCCC)C2 | 2.9 µM | 13 µM | 30.1 µM |  |  |  |  |  |  |  |  |
| O=C(O)c1cc(NC(=O)c2cc3c(OCc4ccccc4)c(c2)Cc2cc(C(=O)Nc4cc(C(=O)O)cc(C(=O)O)c4)cc(c2OCc2ccccc2)Cc2cc(C(=O)Nc4cc(C(=O)O)cc(C(=O)O)c4)cc(c2OCc2ccccc2)Cc2cc(C(=O)Nc4cc(C(=O)O)cc(C(=O)O)c4)cc(c2OCc2ccccc2)C3)cc(C(=O)O)c1 | 0.3 µM | 18 µM | 1.4 µM | 0.46 µM |  |  |  |  |  |  |  |
| CCCCOc1c2cc(C(=O)Nc3cc(C(=O)O)cc(C(=O)OCc4ccccc4)c3)cc1Cc1cc(C(=O)Nc3cc(C(=O)O)cc(C(=O)OCc4ccccc4)c3)cc(c1OCCCC)Cc1cc(C(=O)Nc3cc(C(=O)O)cc(C(=O)OCc4ccccc4)c3)cc(c1OCCCC)Cc1cc(C(=O)Nc3cc(C(=O)O)cc(C(=O)OCc4ccccc4)c3)cc(c1OCCCC)C2 | > 50 µM | > 50 µM | 25.6 µM | 12.5 µM | 0.19 µM | 0.48 µM |  |  |  |  |  |
| CCCCOc1c2cc(C(=O)Nc3cc(C(=O)O)cc(C(=O)O)c3)cc1Cc1cc(C(=O)Nc3cc(C(=O)O)cc(C(=O)O)c3)cc(c1OCCCC)Cc1cc(C(=O)Nc3cc(C(=O)O)cc(C(=O)O)c3)cc(c1OCCCC)Cc1cc(C(=O)Nc3cc(C(=O)O)cc(C(=O)O)c3)cc(c1OCCCC)C2 | 0.36 µM | > 50 µM | 1.8 µM | 50 µM | 2.62 µM | 4.96 µM | Active | inactive | inactive | Active | inactive |
| O=C(O)c1cc2c(O)c(c1)Cc1cc(C(=O)O)cc(c1O)Cc1cc(C(=O)O)cc(c1O)Cc1cc(C(=O)O)cc(c1O)C2 | > 50 µM | > 50 µM | > 50 µM | > 50 µM |  |  |  |  |  |  |  |
| CCCCOc1c2cc(C(=O)NCCN)cc1Cc1cc(C(=O)NCCN)cc(c1OCCCC)Cc1cc(C(=O)NCCN)cc(c1OCCCC)Cc1cc(C(=O)NCCN)cc(c1OCCCC)C2 | < 16 µM | 16 µM | 5.7 µM | < 12.5 µM |  |  |  |  |  |  |  |
| O=C(O)c1cc2c(OCc3ccccc3)c(c1)Cc1cc(C(=O)O)cc(c1OCc1ccccc1)Cc1cc(C(=O)O)cc(c1OCc1ccccc1)Cc1cc(C(=O)O)cc(c1OCc1ccccc1)C2 | 37.1 µM | > 50 µM | > 50 µM | 50 µM |  |  |  |  |  |  |  |
| CCCCOc1c2cc(C(=O)N[C@@H](CCC(=O)O)C(=O)O)cc1Cc1cc(C(=O)N[C@@H](CCC(=O)O)C(=O)O)cc(c1OCCCC)Cc1cc(C(=O)N[C@H](CCC(=O)O)C(=O)O)cc(c1OCCCC)Cc1cc(C(=O)N[C@@H](CCC(=O)O)C(=O)O)cc(c1OCCCC)C2 | 2.4 µM | > 50 µM | 4.1 µM | 100 µM |  |  |  |  |  |  |  |
| O=C(O)c1cc(NC(=O)c2cc3c(O)c(c2)Cc2cc(C(=O)Nc4cc(C(=O)O)cc(C(=O)O)c4)cc(c2O)Cc2cc(C(=O)Nc4cc(C(=O)O)cc(C(=O)O)c4)cc(c2O)Cc2cc(C(=O)Nc4cc(C(=O)O)cc(C(=O)O)c4)cc(c2O)C3)cc(C(=O)O)c1 | 6.7 µM | > 50 µM | > 50 µM |  |  |  |  |  |  |  |  |
| CCCCOc1c2cc(C(=O)Nc3cc(C(=O)O)cc(C(=O)NC4CCCCC4)c3)cc1Cc1cc(C(=O)Nc3cc(C(=O)O)cc(C(=O)NC4CCCCC4)c3)cc(c1OCCCC)Cc1cc(C(=O)Nc3cc(C(=O)O)cc(C(=O)NC4CCCCC4)c3)cc(c1OCCCC)Cc1cc(C(=O)Nc3cc(C(=O)O)cc(C(=O)NC4CCCCC4)c3)cc(c1OCCCC)C2 | > 50 µM | > 50 µM | 4.1 µM | > 50 µM | 0.29 µM | > 10 µM |  |  |  |  |  |
